From ChEMBL document CHEMBL4038284, “Synthesis of novel quinoline-based 4,5-dihydro-1H-pyrazoles as potential anticancer, antifungal, antibacterial and antiprotozoal agents” (Eur J Med Chem, 2017)
≈ marks a conversion by molar mass, not a printed value. Calls of active or inactive are those of the source. The calls are words filed in the database; no cut-off is given here.

Tests used:
Cryptococcus neoformans [1] = experiment: Growth inhibition of Cryptococcus neoformans ATCC 32264 at 15.62 ug/ml incubated for 48 hrs under dark condition by broth microdilution method relative to control; format: functional; settings: ATCC 32264, 48 h, read-out: GI
Procedure, shortened: (§1)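 CLSI M27-A3 broth microdilution in RPMI-1640, DMSO ≤1%. Inoculum 1-5 × 10^3 CFU/mL. Incubated 48 h at 30 °C, dark. % inhibition = 100 − (OD405 test − sterility control)/(OD405 growth control − sterility control), with growth and sterility control wells. Triplicate.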

HCC 2998 = experiment: Growth inhibition of human HCC2998 cells at 10 uM incubated for 48 hrs by sulforhodamine B assay; format: functional, cell-based
Procedure, shortened: (§2)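 NCI 60-cell-line screen at a single 10 µM dose. Cells in RPMI-1640 with 5% FBS and 2 mM L-glutamine, pre-incubated 24 h, then treated for 48 h at 37 °C. TCA fixation, sulforhodamine B staining, absorbance at 515 nm. Percentage growth calculated against time-zero and untreated controls.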

HOP-92 = experiment: Growth inhibition of human HOP92 cells at 10 uM incubated for 48 hrs by sulforhodamine B assay; format: functional, cell-based
Procedure, shortened: (§3)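 NCI 60-line panel, single 10 μM dose. Cells were grown in RPMI-1640 with 5% FBS and 2 mM L-glutamine and pre-incubated 24 h before compound addition (DMSO stock). Exposure was 48 h at 37 °C, 5% CO2. Cells were fixed with cold TCA (10% final), stained with 0.4% SRB, bound dye dissolved in 10 mM Tris base, A515 read. Growth was taken relative to time-zero and untreated control plates.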

UACC-257 = experiment: Growth inhibition of human UACC257 cells at 10 uM incubated for 48 hrs by sulforhodamine B assay; format: functional, cell-based
Procedure, shortened: (§4)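 NCI-60 single-dose screen at 10 µM for 48 h. Cells were grown in RPMI-1640 with 5% FBS and 2 mM L-glutamine and preincubated 24 h before compound. Time-zero plates were TCA-fixed at compound addition. After exposure, cells were TCA-fixed, stained with SRB and read at 515 nm. Percentage growth was calculated against time-zero and untreated-control absorbances.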

UO-31 = experiment: Growth inhibition of human UO31 cells at 10 uM incubated for 48 hrs by sulforhodamine B assay; format: functional, cell-based; procedure, shortened: as §4
Leishmania panamensis = experiment: Antileshmanial activity against EpiR/GFP fused Leishmania panamensis MHOM/CO/87/UA140 intracellular amastigotes infected in human […] cells after 72 hrs by flow cytometric method; format: functional, cell-based; settings: MHOM/CO/87/UA140, 72 h
Procedure, shortened: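 PMA-treated U-937 cells (3 × 10^5 cells/mL) infected with stationary-phase GFP L. panamensis promastigotes (15:1), 3 h at 34 °C, then washed. After 24 h, compounds added at 50, 12.5, 3.125 and 0.78 µg/mL for 72 h at 37 °C. EC50 by Probit; triplicate, two experiments.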

Neisseria gonorrhoeae = experiment: Antibacterial activity against beta lactamase positive Neisseria gonorrhoeae ATCC 31426 by oxidase test; format: functional
Procedure, shortened: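 Agar dilution MIC on GC agar with 1% isovitalex containing increasing compound concentrations. Plates inoculated with about 1×10^4 CFU (5 µL). MIC is the lowest concentration that inhibited growth, with growth confirmed by oxidase test. Run in duplicate, repeated at least three times.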

Candida albicans [2] = experiment: Growth inhibition of Candida albicans ATCC 10231 at 62.5 ug/ml incubated for 48 hrs under dark condition by broth microdilution method relative to control; format: functional; settings: ATCC 10231, 48 h, read-out: GI; procedure, shortened: as §1
MDA-MB-435 = experiment: Growth inhibition of human MDA-MB-435 cells at 10 uM incubated for 48 hrs by sulforhodamine B assay; format: functional, cell-based; procedure, shortened: as §3
Cryptococcus neoformans [3] = experiment: Growth inhibition of Cryptococcus neoformans ATCC 32264 at 7.8 ug/ml incubated for 48 hrs under dark condition by broth microdilution method relative to control; format: functional; settings: ATCC 32264, 48 h, read-out: GI; procedure, shortened: as §1
NCI-H522 = experiment: Growth inhibition of human NCI-H522 cells at 10 uM incubated for 48 hrs by sulforhodamine B assay; format: functional, cell-based; procedure, shortened: as §3
COLO 205 = experiment: Growth inhibition of human COLO205 cells at 10 uM incubated for 48 hrs by sulforhodamine B assay; format: functional, cell-based; procedure, shortened: as §2
Cryptococcus neoformans [4] = experiment: Growth inhibition of Cryptococcus neoformans ATCC 32264 at 31.25 ug/ml incubated for 48 hrs under dark condition by broth microdilution method relative to control; format: functional; settings: ATCC 32264, 48 h, read-out: GI; procedure, shortened: as §1
Cryptococcus neoformans [5] = experiment: Growth inhibition of Cryptococcus neoformans ATCC 32264 at 250 ug/ml incubated for 48 hrs under dark condition by broth microdilution method relative to control; format: functional; settings: ATCC 32264, 48 h, read-out: GI; procedure, shortened: as §1
EKVX = experiment: Growth inhibition of human EKVX cells at 10 uM incubated for 48 hrs by sulforhodamine B assay; format: functional, cell-based; procedure, shortened: as §2
OVCAR-4 = experiment: Growth inhibition of human OVCAR4 cells at 10 uM incubated for 48 hrs by sulforhodamine B assay; format: functional, cell-based; procedure, shortened: as §3
MDA-MB-468 = experiment: Growth inhibition of human MDA-MB-468 cells at 10 uM incubated for 48 hrs by sulforhodamine B assay; format: functional, cell-based; procedure, shortened: as §3
HT-29 = experiment: Growth inhibition of human HT-29 cells at 10 uM incubated for 48 hrs by sulforhodamine B assay; format: functional, cell-based; procedure, shortened: as §3
Plasmodium falciparum = experiment: Antiplasmodial activity against chloroquine-sensitive Plasmodium falciparum 3D7 assessed as reduction in parasitic LDH activity after 48 hrs by Malstat reagent based […] method; format: functional; settings: 3D7, 48 h
Procedure, shortened: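 Unsynchronized P. falciparum 3D7 at 0.5% parasitemia and 1% hematocrit in RPMI with 3% Albumax II. Exposed to 100, 25, 6.25 and 1.56 µg/mL for 48 h at 37 °C under 90% N2/5% CO2/5% O2. After three freeze-thaw cycles, LDH measured with Malstat and NBT/PES, 1 h in the dark, read at 650 nm. IC50 by Probit; triplicate, ≥2 experiments.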

Escherichia coli = experiment: Antibacterial activity against Escherichia coli ATCC 25922 after 24 hrs by resazurin dye based microdilution assay; format: functional; settings: ATCC 25922, 24 h
Procedure, shortened: (§5)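 MIC taken as the lowest concentration giving visible inhibition and/or by resazurin (1 mg/mL). Gentamicin was the control. Run in duplicate, repeated at least three times.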

SN12C = experiment: Growth inhibition of human SN12C cells at 10 uM incubated for 48 hrs by sulforhodamine B assay; format: functional, cell-based; procedure, shortened: as §4
A498 = experiment: Growth inhibition of human A498 cells at 10 uM incubated for 48 hrs by sulforhodamine B assay; format: functional, cell-based; procedure, shortened: as §2
Candida albicans [6] = experiment: Growth inhibition of Candida albicans ATCC 10231 at 250 ug/ml incubated for 48 hrs under dark condition by broth microdilution method relative to control; format: functional; settings: ATCC 10231, 48 h, read-out: GI; procedure, shortened: as §1
Pseudomonas aeruginosa = experiment: Antibacterial activity against Pseudomonas aeruginosa ATCC 27853 after 24 hrs by resazurin dye based microdilution assay; format: functional; settings: ATCC 27853, 24 h; procedure, shortened: as §5
CCRF-CEM = experiment: Growth inhibition of human CCRF-CEM cells at 10 uM incubated for 48 hrs by sulforhodamine B assay; format: functional, cell-based; procedure, shortened: as §2

Clc1ccc(C2=NN(c3cc(Cl)cc(Cl)c3)C(c3cccc(Nc4ccnc5cc(Cl)ccc45)c3)C2)cc1 (stereo not given)
inhibition of growth at 15.62 µg/mL (Cryptococcus neoformans [1]): 0% | growth inhibition (GI) (HCC 2998): inactive | growth inhibition (GI) (HOP-92): inactive | growth inhibition (GI) (UACC-257): inactive | growth inhibition (GI) (UO-31): inactive | EC50 (Leishmania panamensis): 12 µg/mL (≈ 20.8 µM) | MIC (Neisseria gonorrhoeae): > 1000 µg/mL | inhibition of growth at 62.5 µg/mL (Candida albicans [2]): 13.8% | growth inhibition (GI) (MDA-MB-435): inactive | inhibition of growth at 7.8 µg/mL (Cryptococcus neoformans [3]): 0% | growth inhibition (GI) (NCI-H522): inactive | growth inhibition (GI) (COLO 205): inactive | inhibition of growth at 31.25 µg/mL (Cryptococcus neoformans [4]): 0% | inhibition of growth at 250 µg/mL (Cryptococcus neoformans [5]): 8.42% | growth inhibition (GI) (EKVX): inactive | growth inhibition (GI) (OVCAR-4): inactive | growth inhibition (GI) (MDA-MB-468): inactive | growth inhibition (GI) (HT-29): inactive | EC50 (Plasmodium falciparum): 11.3 µg/mL (≈ 19.6 µM) | MIC (Escherichia coli): > 1000 µg/mL | growth inhibition (GI) (SN12C): inactive | growth inhibition (GI) (A498): inactive | inhibition of growth at 250 µg/mL (Candida albicans [6]): 35% | MIC (Pseudomonas aeruginosa): > 1000 µg/mL | growth inhibition (GI) (CCRF-CEM): inactive

COc1ccc(C2=NN(c3ccccc3)C(c3cccc(Nc4ccnc5cc(Cl)ccc45)c3)C2)cc1 (stereo not given)
inhibition of growth at 15.62 µg/mL (Cryptococcus neoformans [1]): 6.02% | growth inhibition (GI) (HCC 2998): inactive | growth inhibition (GI) (HOP-92): inactive | growth inhibition (GI) (UACC-257): inactive | growth inhibition (GI) (UO-31): inactive | EC50 (Leishmania panamensis): 6.93 µg/mL (≈ 13.7 µM) | MIC (Neisseria gonorrhoeae): > 1000 µg/mL | inhibition of growth at 62.5 µg/mL (Candida albicans [2]): 17.3% | growth inhibition (GI) (MDA-MB-435): inactive | inhibition of growth at 7.8 µg/mL (Cryptococcus neoformans [3]): 4.41% | growth inhibition (GI) (NCI-H522): inactive | growth inhibition (GI) (COLO 205): inactive | inhibition of growth at 31.25 µg/mL (Cryptococcus neoformans [4]): 7.77% | inhibition of growth at 250 µg/mL (Cryptococcus neoformans [5]): 32.2% | growth inhibition (GI) (EKVX): inactive | growth inhibition (GI) (OVCAR-4): inactive | growth inhibition (GI) (MDA-MB-468): inactive | growth inhibition (GI) (HT-29): inactive | EC50 (Plasmodium falciparum): 13.7 µg/mL (≈ 27 µM) | MIC (Escherichia coli): > 1000 µg/mL | growth inhibition (GI) (SN12C): inactive | growth inhibition (GI) (A498): inactive | inhibition of growth at 250 µg/mL (Candida albicans [6]): 25.6% | MIC (Pseudomonas aeruginosa): > 1000 µg/mL | growth inhibition (GI) (CCRF-CEM): inactive

O=CN1N=C(c2ccc(Cl)cc2)CC1c1cccc(Nc2ccnc3cc(Cl)ccc23)c1 (stereo not given)
inhibition of growth at 15.62 µg/mL (Cryptococcus neoformans [1]): 44% | growth inhibition (GI) (HCC 2998): Active | growth inhibition (GI) (HOP-92): Active | growth inhibition (GI) (UACC-257): Active | growth inhibition (GI) (UO-31): Active | EC50 (Leishmania panamensis): 281 µg/mL (≈ 609 µM) | MIC (Neisseria gonorrhoeae): > 1000 µg/mL | inhibition of growth at 62.5 µg/mL (Candida albicans [2]): 28.2% | growth inhibition (GI) (MDA-MB-435): Active | inhibition of growth at 7.8 µg/mL (Cryptococcus neoformans [3]): 39.5% | growth inhibition (GI) (NCI-H522): Active | growth inhibition (GI) (COLO 205): Active | inhibition of growth at 31.25 µg/mL (Cryptococcus neoformans [4]): 55.7% | inhibition of growth at 250 µg/mL (Cryptococcus neoformans [5]): 79.9% | growth inhibition (GI) (EKVX): Active | growth inhibition (GI) (OVCAR-4): Active | growth inhibition (GI) (MDA-MB-468): Active | growth inhibition (GI) (HT-29): Active | EC50 (Plasmodium falciparum): 24.7 µg/mL (≈ 53.6 µM) | MIC (Escherichia coli): > 1000 µg/mL | growth inhibition (GI) (SN12C): Active | growth inhibition (GI) (A498): Active | inhibition of growth at 250 µg/mL (Candida albicans [6]): 67.5% | MIC (Pseudomonas aeruginosa): > 1000 µg/mL | growth inhibition (GI) (CCRF-CEM): Active

COc1ccc(C(=O)/C=C/c2cccc(Nc3ccnc4cc(Cl)ccc34)c2)cc1
inhibition of growth at 15.62 µg/mL (Cryptococcus neoformans [1]): 5.01% | growth inhibition (GI) (HCC 2998): Active | growth inhibition (GI) (HOP-92): Active | growth inhibition (GI) (UACC-257): Active | growth inhibition (GI) (UO-31): Active | EC50 (Leishmania panamensis): 2.65 µg/mL (≈ 6.39 µM) | MIC (Neisseria gonorrhoeae): > 1000 µg/mL | inhibition of growth at 62.5 µg/mL (Candida albicans [2]): 41.1% | growth inhibition (GI) (MDA-MB-435): Active | inhibition of growth at 7.8 µg/mL (Cryptococcus neoformans [3]): 2.47% | growth inhibition (GI) (NCI-H522): Active | growth inhibition (GI) (COLO 205): Active | inhibition of growth at 31.25 µg/mL (Cryptococcus neoformans [4]): 7.31% | inhibition of growth at 250 µg/mL (Cryptococcus neoformans [5]): 46.1% | growth inhibition (GI) (EKVX): Active | growth inhibition (GI) (OVCAR-4): Active | growth inhibition (GI) (MDA-MB-468): Active | growth inhibition (GI) (HT-29): Active | EC50 (Plasmodium falciparum): 10.5 µg/mL (≈ 25.4 µM) | MIC (Escherichia coli): > 1000 µg/mL | growth inhibition (GI) (SN12C): Active | growth inhibition (GI) (A498): Active | inhibition of growth at 250 µg/mL (Candida albicans [6]): 59.6% | MIC (Pseudomonas aeruginosa): > 1000 µg/mL | growth inhibition (GI) (CCRF-CEM): Active
